Reference: ChEMBL document CHEMBL1121628, “Synthesis of isomeric thienobenzothiazines and their effect on dopamine metabolism in rat brain” (1980)

Experiments:
Type in all cases: functional
[1] = species: Rattus norvegicus; test: Effective dose causing a homovanillic acid (HVA) concentration three fold the control level in rat striatum
Method in brief: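 Male albino Wistar rats (180-250 g) received drug i.p. in 0.9% NaCl with a little ascorbic acid, made fresh and kept from light. Controls got saline-ascorbic acid. Rats were decapitated 2 h later and the corpus striatum dissected. HVA was read fluorometrically as the mean of left and right striata. Four to six doses, 3-6 rats each; threefold-HVA dose taken from log dose-response curves.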

[2] = test system: Rattus norvegicus; test: Tested for neuroleptic activity by measuring the increase in homovanillic acid (HVA) level in rat tuberculum olfactorium at dosage of 20 umol/kg
Method in brief: (§1)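 Freshly made in 0.9% NaCl with a little ascorbic acid and kept from light, given ip to male Wistar rats (180-250 g); controls got saline-ascorbic acid. Rats decapitated 2 h post-dose and the brain region dissected. HVA was measured by a semiautomatic fluorometric method and expressed as % of control levels. 3-6 rats per dose.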

[3] = test system: Rattus norvegicus; test: Tested for neuroleptic activity by measuring the increase in homovanillic acid (HVA) level in rat corpus striatum at dosage of 30 umol/kg
Method in brief: (§2)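 Wistar male rats (180-250 g) were dosed i.p. at the stated level in fresh, light-protected 0.9% NaCl with a little ascorbic acid; controls received saline-ascorbic acid. They were decapitated at 2 h and the corpus striatum removed. HVA was assayed by a semiautomatic fluorometric method, averaging both striata, with 3-6 rats per dose. Values are expressed as % of control HVA.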

[4] = test system: Rattus norvegicus; test: Tested for neuroleptic activity by measuring the increase in homovanillic acid (HVA) level in rat nucleus accumbens at dosage of 30 umol/kg
[5] = test system: Rattus norvegicus; test: Tested for neuroleptic activity by measuring the increase in homovanillic acid (HVA) level in rat nucleus accumbens at dosage of 10 umol/kg
[6] = test system: Rattus norvegicus; test: Tested for neuroleptic activity by measuring the increase in homovanillic acid (HVA) level in rat tuberculum olfactorium at dosage of 50 umol/kg; method in brief: as §1
[7] = test system: Rattus norvegicus; test: Tested for neuroleptic activity by measuring the increase in homovanillic acid (HVA) level in rat tuberculum olfactorium at dosage of 10 umol/kg; method in brief: as §1
[8] = test system: Rattus norvegicus; test: Tested for neuroleptic activity by measuring the increase in homovanillic acid (HVA) level in rat corpus striatum at dosage of 50 umol/kg; method in brief: as §2
[9] = test system: Rattus norvegicus; test: Tested for neuroleptic activity by measuring the increase in homovanillic acid (HVA) level in rat corpus striatum at dosage of 20 umol/kg; method in brief: as §2
[10] = test system: Rattus norvegicus; test: Tested for neuroleptic activity by measuring the increase in homovanillic acid (HVA) level in rat nucleus accumbens at dosage of 50 umol/kg
[11] = test system: Rattus norvegicus; test: Tested for neuroleptic activity by measuring the increase in homovanillic acid (HVA) level in rat corpus striatum at dosage of 10 umol/kg; method in brief: as §2
[12] = test system: Rattus norvegicus; test: Tested for neuroleptic activity by measuring the increase in homovanillic acid (HVA) level in rat nucleus accumbens at dosage of 20 umol/kg
[13] = test system: Rattus norvegicus; test: Tested for neuroleptic activity by measuring the increase in homovanillic acid (HVA) level in rat tuberculum olfactorium at dosage of 30 umol/kg; method in brief: as §1
[14] = test system: Rattus norvegicus; test: Tested for neuroleptic activity by measuring the increase in homovanillic acid (HVA) level in rat tuberculum olfactorium at dosage of 25 umol/kg; method in brief: as §1
[15] = test system: Rattus norvegicus; test: Tested for neuroleptic activity by measuring the increase in homovanillic acid (HVA) level in rat nucleus accumbens at dosage of 15 umol/kg; method in brief: as §1
[16] = test system: Rattus norvegicus; test: Tested for neuroleptic activity by measuring the increase in homovanillic acid (HVA) level in rat corpus striatum at dosage of 5 umol/kg; method in brief: as §2
[17] = test system: Rattus norvegicus; test: Tested for neuroleptic activity by measuring the increase in homovanillic acid (HVA) level in rat corpus striatum at dosage of 15 umol/kg; method in brief: as §2
[18] = test system: Rattus norvegicus; test: Tested for neuroleptic activity by measuring the increase in homovanillic acid (HVA) level in rat nucleus accumbens at dosage of 25 umol/kg
[19] = test system: Rattus norvegicus; test: Tested for neuroleptic activity by measuring the increase in homovanillic acid (HVA) level in rat nucleus accumbens at dosage of 5 umol/kg
[20] = test system: Rattus norvegicus; test: Tested for neuroleptic activity by measuring the increase in homovanillic acid (HVA) level in rat tuberculum olfactorium at dosage of 5 umol/kg; method in brief: as §1
[21] = test system: Rattus norvegicus; test: Tested for neuroleptic activity by measuring the increase in homovanillic acid (HVA) level in rat corpus striatum at dosage of 25 umol/kg; method in brief: as §2
[22] = test system: Rattus norvegicus; test: Tested for neuroleptic activity by measuring the increase in homovanillic acid (HVA) level in rat tuberculum olfactorium at dosage of 15 umol/kg; method in brief: as §1
[23] = test system: Rattus norvegicus; test: Tested for neuroleptic activity by measuring the increase in homovanillic acid (HVA) level in rat nucleus accumbens at dosage of 75 umol/kg
[24] = test system: Rattus norvegicus; test: Tested for neuroleptic activity by measuring the increase in homovanillic acid (HVA) level in rat tuberculum olfactorium at dosage of 75 umol/kg; method in brief: as §1
[25] = test system: Rattus norvegicus; test: Tested for neuroleptic activity by measuring the increase in homovanillic acid (HVA) level in rat corpus striatum at dosage of 75 umol/kg; method in brief: as §2

SMILES: CN(C)CCCN1c2cc(Cl)ccc2Sc2ccsc21
- ED300 [1]: 350 µM/kg

SMILES: CN(C)CCCN1c2cc(C(F)(F)F)ccc2Sc2sccc21
- HVA control [2]: 240%
- HVA control [3]: 430%
- HVA control [4]: 360%
- HVA control [5]: 250%
- ED300 [1]: 6.1 µM/kg
- HVA control [6]: 300%
- HVA control [7]: 180%
- HVA control [8]: 510%
- HVA control [9]: 410%
- HVA control [10]: 510%
- HVA control [11]: 320%
- HVA control [12]: 350%
- HVA control [13]: 280%

SMILES: CN(C)CCCN1c2ccccc2Sc2cscc21
- ED300 [1]: 460 µM/kg

SMILES: CN(C)CCCN1c2cscc2Sc2ccc(C(F)(F)F)cc21
- HVA control [14]: 270%
- HVA control [5]: 185%
- HVA control [15]: 260%
- HVA control [16]: 140%
- HVA control [17]: 340%
- ED300 [1]: 9.2 µM/kg
- HVA control [18]: 390%
- HVA control [19]: 125%
- HVA control [20]: 100%
- HVA control [21]: 445%
- HVA control [7]: 160%
- HVA control [22]: 210%
- HVA control [11]: 310%

SMILES: CN(C)CCCN1c2cscc2Sc2ccc(Cl)cc21
- ED300 [1]: 19.2 µM/kg

SMILES: CN(C)CCCN1c2cc(C(F)(F)F)ccc2Sc2ccsc21
- HVA control [23]: 375%
- HVA control [15]: 100%
- HVA control [17]: 130%
- ED300 [1]: 30.1 µM/kg
- HVA control [6]: 150%
- HVA control [8]: 310%
- HVA control [24]: 200%
- HVA control [25]: 440%
- HVA control [10]: 180%

SMILES: CN(C)CCCN1c2ccccc2Sc2sccc21
- ED300 [1]: 480 µM/kg

SMILES: CN(C)CCCN1c2cc(Cl)ccc2Sc2sccc21
- ED300 [1]: 36 µM/kg

SMILES: Cl.OCCN1CCN(CCCN2c3ccccc3Sc3sccc32)CC1
- ED300 [1]: 18.9 µM/kg

SMILES: Cl.OCCN1CCN(CCCN2c3cc(Cl)ccc3Sc3sccc32)CC1
- ED300 [1]: 3.27 µM/kg

SMILES: Cl.OCCN1CCN(CCCN2c3cc(C(F)(F)F)ccc3Sc3ccsc32)CC1
- ED300 [1]: 4 µM/kg

SMILES: Cl.OCCN1CCN(CCCN2c3cc(C(F)(F)F)ccc3Sc3sccc32)CC1
- ED300 [1]: 0.75 µM/kg

SMILES: Cl.OCCN1CCN(CCCN2c3cscc3Sc3ccc(C(F)(F)F)cc32)CC1
- ED300 [1]: 0.54 µM/kg

SMILES: Cl.OCCN1CCN(CCCN2c3cc(Cl)ccc3Sc3ccsc32)CC1
- ED300 [1]: 20.5 µM/kg

SMILES: Cl.OCCN1CCN(CCCN2c3cscc3Sc3ccc(Cl)cc32)CC1
- ED300 [1]: 1.5 µM/kg

SMILES: Cl.OCCN1CCN(CCCN2c3ccccc3Sc3cscc32)CC1
- ED300 [1]: 13.7 µM/kg
